# Results as given in ChEMBL document CHEMBL4038269, “Design, synthesis and evaluation of novel feruloyl-donepezil hybrids as potential multitarget drugs for the treatment of Alzheimer's disease” (Eur J Med Chem, 2017).
# Active and inactive are the calls of the source.
# How the values were obtained:
# Acetylcholinesterase = Acetylcholinesterase (Electrophorus electricus, UniProt O42275); assay: Inhibition of Electrophorus electricus AChE using acetylthiocholine iodide as substrate pretreated for 10 mins followed by substrate addition measured at 12 secs interval for 5 mins by Ellman's method
# Acetylcholinesterase, sequence (O42275 whole entry): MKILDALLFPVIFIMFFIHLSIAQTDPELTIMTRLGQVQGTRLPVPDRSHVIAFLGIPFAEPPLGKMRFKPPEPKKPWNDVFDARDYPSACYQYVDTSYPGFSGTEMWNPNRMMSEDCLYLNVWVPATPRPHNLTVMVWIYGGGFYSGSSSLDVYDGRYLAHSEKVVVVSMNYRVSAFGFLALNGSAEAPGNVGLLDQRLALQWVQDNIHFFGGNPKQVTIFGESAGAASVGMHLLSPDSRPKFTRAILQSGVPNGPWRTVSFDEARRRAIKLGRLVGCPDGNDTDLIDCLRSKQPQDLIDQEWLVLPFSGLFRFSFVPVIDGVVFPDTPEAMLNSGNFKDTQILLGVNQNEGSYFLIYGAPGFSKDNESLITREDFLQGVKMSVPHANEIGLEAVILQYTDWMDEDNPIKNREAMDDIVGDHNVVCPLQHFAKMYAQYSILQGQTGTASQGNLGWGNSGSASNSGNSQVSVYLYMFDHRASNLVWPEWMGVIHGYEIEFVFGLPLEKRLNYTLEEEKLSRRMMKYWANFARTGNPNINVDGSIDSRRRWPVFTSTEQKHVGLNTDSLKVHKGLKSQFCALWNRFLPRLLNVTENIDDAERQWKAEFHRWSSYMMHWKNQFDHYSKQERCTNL
# [1] = Antioxidant activity assessed as DPPH radical scavenging activity measured after 30 mins; format: functional
# Summary of the method: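 DPPH scavenging: compound at 12.5, 25, 50 and 100 µM in ethanol (4 mL) mixed with 1 mL of 0.5 mM DPPH in ethanol. Shaken 30 min at room temperature, absorbance read at 517 nm. % inhibition = (A control − A sample)/A control × 100. Run in triplicate; EC50 obtained by linear regression of mean values.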
# Mus musculus [2] = assay: Anti-inflammatory activity in Swiss mouse model of LPS-induced peritonitis assessed as inhibition of leukocyte migration at 100 umol/kg, po pretreated for 30 mins followed by LPS challenge measured after 4 hrs by Neubauer chamber method; format: functional, organism-based
# Summary of the method: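 Adult male Swiss mice (22-28 g), n=8 per group, dosed orally with 100 µmol/kg or vehicle (saline + DMSO 2%). 30 min later E. coli 026:B6 LPS, 100 µg/kg i.p. in sterile saline. Killed at 4 h by halothane overdose. Peritoneum lavaged with 10 ml PBS containing 0.5% sodium citrate. Total leukocytes counted in a Neubauer chamber, expressed as cells per cavity, mean ± SEM.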
# Mus musculus [3] = assay: Antinociceptive activity in carrageenan-induced Swiss mouse model of mechanical hyperalgesia at 100 umol/kg, po pretreated for 1 hr followed by carrageenan challenge measured at 3 hrs post dose by Von Frey filament assay; format: functional, organism-based
# Summary of the method: (§1)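 Male Swiss mice (n=8) dosed orally with 100 µmol/kg or vehicle 1 h before intraplantar carrageenan (100 µg/paw). Mechanical threshold measured by up-and-down Von Frey method after 60 min acclimation on a wire screen. Started at 0.4 g filament, ≥6 trials at 10 s intervals, about 4 s per application. Reported as mean threshold in grams ± SEM.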
# Mus musculus [4] = assay: Anti-inflammatory activity in Swiss mouse assessed as reduction in carrageenan-induced paw edema at 100 umol/kg, po pretreated for 1 hr followed by carrageenan challenge after 3 hrs by plethysmometer; format: functional, organism-based
# Summary of the method: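 Adult male Swiss mice (22-28 g), fasted overnight, given vehicle (DMSO 2% in sterile saline) or 100 µmol/kg orally 1 h before intraplantar carrageenan. Methods give 400 µg/20 µl and n=10 per group; figure legend gives 100 µg/paw and n=8. Right hind paw volume read by plethysmometer at 1, 3 and 5 h. Reported as change in µL from basal volume, mean ± SEM.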
# SH-SY5Y [5] = assay: Antioxidant activity in human SH-SY5Y cells assessed as reduction in H2O2-induced reactive oxygen species formation at 40 uM measured after 24 hrs by DCFH-DA probe based fluorescence assay relative to control; format: functional; set-up: scale not given: the % may be the effect or the level left
# [6] = Cytotoxicity against human SH-SY5Y cells assessed as reduction in cell viability at 40 uM after 24 hrs by MTT assay relative to control; format: cell-based; details: read-out: INH
# Summary of the method: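 SH-SY5Y cells seeded at 2 x 10^4 cells/well, grown 24 h, then exposed to compound 1.25–40 µM for 24 h at 37 °C. MTT (5 mg/mL in PBS) added for 2 h and formazan dissolved in isopropanol. Read at 570 nm, reference 690 nm. Viability loss reported as percent at the top concentration, 40 µM.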
# SH-SY5Y [7] = assay: Antioxidant activity in human SH-SY5Y cells assessed as reduction in H2O2-induced reactive oxygen species formation at 10 uM measured after 24 hrs by DCFH-DA probe based fluorescence assay; format: functional, cell-based
# [8] = Metal chelating activity assessed as absorption maximum for compound-Cu2+ complex formation at 75 uM after 30 mins by UV-Vis spectrophotometric method (reference value: 237.2 nanometer); format: functional
# Summary of the method: (§2)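 UV-Vis spectra in ethanol of compound at 75 µM alone or after 30 min incubation with CuSO4, FeSO4, FeCl3 or ZnCl2 (150 µM). Absorption maxima recorded.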
# [9] = Metal chelating activity assessed as absorption maximum for compound-Fe2+ complex formation at 75 uM after 30 mins by UV-Vis spectrophotometric method (reference value: 237.2 nanometer); format: functional; summary of the method: as §2
# [10] = Metal chelating activity assessed as compound-Fe3+ complex formation at 75 uM after 30 mins by UV-Vis spectrophotometric method; format: functional; summary of the method: as §2
# [11] = Metal chelating activity assessed as absorption maximum for compound-Zn2+ complex formation at 75 uM after 30 mins by UV-Vis spectrophotometric method; format: functional; summary of the method: as §2
# SH-SY5Y [12] = assay: Antioxidant activity in human SH-SY5Y cells assessed as increase in GSH level at 20 uM after 24 hrs by MCB probe based assay relative to control; format: functional
# Summary of the method: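 SH-SY5Y cells (DMEM, 10% FBS, 37 °C, 5% CO2) seeded at 2 x 10^4 cells/well and grown 24 h. Treated with 20 µM compound for 3-24 h. Then 50 µM monochlorobimane in PBS for 30 min at 37 °C. GSH fluorescence read at ex 360/em 465 nm, as % of control cells. Mean ± SD of three independent experiments.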
# Mus musculus [13] = assay: In vivo inhibition of COX-1 activity in carrageenan-induced Swiss mouse serum at 100 umol/kg, po pretreated for 1 hr followed by carrageenan challenge after 3 hrs by ELISA relative to control; format: functional
# Summary of the method: (§3)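 Male Swiss mice given oral drug (100 µmol/kg) or vehicle 1 h before intraplantar carrageenan (legend: 400 µg/paw). At 3 h, animals anaesthetised with chloral hydrate and cardiac blood taken. Serum separated (1500 rpm, 20 min) and frozen at -70 °C. COX-1, COX-2 and 5-LOX measured by specific sandwich ELISA at 450 nm. Expressed as % enzymatic activity, mean ± SEM, n=8.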
# Mus musculus [14] = assay: In vivo inhibition of COX-2 activity in carrageenan-induced Swiss mouse serum at 100 umol/kg, po pretreated for 1 hr followed by carrageenan challenge after 3 hrs by ELISA relative to control; format: functional; summary of the method: as §3
# Mus musculus [15] = assay: Antiinflammatory activity in formalin-induced nociception Swiss mouse model assessed as reduction in time spent licking formalin injected hind paw during inflammatory phase at 100 umol/kg, po pretreated for 1 hr followed by formalin challenge measured after 20 to 30 mins; format: functional, organism-based
# Summary of the method: (§4)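 Male Swiss mice (22-28 g), n=8 per group, given oral vehicle (saline + DMSO 2%) or 100 µmol/kg 1 h before formalin (5% in 0.9% saline, 20 µl) into the right hind paw sub-plantar region. Morphine 39 µmol/kg i.p. was given 30 min before. Paw-licking time recorded at 0–5 min (neurogenic phase) and 20–30 min (inflammatory phase).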
# Mus musculus [16] = assay: Neurotoxicity in Swiss mouse assessed as induction of motor impairment at 100 umol/kg, po measured after 1 hr by open filed test; format: toxicity, organism-based; details: in vivo
# Summary of the method: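 Male Swiss mice (n=8) given vehicle or compound orally 1 h before open-field test. Crossings of the central four and peripheral 12 squares counted separately.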
# Mus musculus [17] = assay: Antinociceptive activity in carrageenan-induced Swiss mouse model of mechanical hyperalgesia at 100 umol/kg, po pretreated for 1 hr followed by carrageenan challenge measured at 3 hrs to 7 hrs post dose by Von Frey filament assay; format: functional, organism-based; summary of the method: as §1
# SH-SY5Y [18] = assay: Pro-oxidant activity in human SH-SY5Y cells assessed as increase in H2O2-induced reactive oxygen species formation at 20 to 40 uM pretreated for 24 hrs followed by H2O2 addition by DCFH-DA probe based fluorescence assay; format: ADME, cell-based
# SH-SY5Y [19] = assay: Antioxidant activity in human SH-SY5Y cells assessed as reduction in H2O2-induced reactive oxygen species formation measured after 24 hrs by DCFH-DA probe based fluorescence assay; format: functional, cell-based
# [20] = biological target: Acetylcholinesterase (Electrophorus electricus) (UniProt O42275); assay: Inhibition of Electrophorus electricus AChE at 30 uM using acetylthiocholine iodide as substrate pretreated for 10 mins followed by substrate addition measured at 12 secs interval for 5 mins by Ellman's method relative to control
# Acetylcholinesterase (Electrophorus electricus), sequence (O42275 24-633 limits assumed): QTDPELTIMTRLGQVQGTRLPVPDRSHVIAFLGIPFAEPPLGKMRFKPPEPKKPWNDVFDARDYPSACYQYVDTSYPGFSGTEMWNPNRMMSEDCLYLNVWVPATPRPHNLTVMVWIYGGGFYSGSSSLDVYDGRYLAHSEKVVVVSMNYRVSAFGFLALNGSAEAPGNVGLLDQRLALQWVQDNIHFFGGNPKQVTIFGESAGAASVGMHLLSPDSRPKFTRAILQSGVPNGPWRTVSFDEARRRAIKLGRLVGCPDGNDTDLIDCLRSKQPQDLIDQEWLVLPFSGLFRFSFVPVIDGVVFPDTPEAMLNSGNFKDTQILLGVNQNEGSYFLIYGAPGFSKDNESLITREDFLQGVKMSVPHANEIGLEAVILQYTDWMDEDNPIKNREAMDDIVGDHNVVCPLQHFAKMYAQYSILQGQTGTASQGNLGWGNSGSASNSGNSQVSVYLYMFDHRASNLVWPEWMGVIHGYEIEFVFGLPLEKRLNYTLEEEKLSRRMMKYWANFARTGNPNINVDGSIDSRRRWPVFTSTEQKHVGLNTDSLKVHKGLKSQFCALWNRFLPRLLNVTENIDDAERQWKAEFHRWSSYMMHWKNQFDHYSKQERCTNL
# Summary of the method: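 Enzyme (0.5 U/mL) with DTNB (10 mM) in 0.1 M sodium phosphate pH 7.4; compound at 30 μM preincubated 10 min, then acetylthiocholine or butyrylthiocholine iodide added ([…]); A412 read every 12 s for 5 min. Velocity as percent of vehicle control; means and pooled SD from 2-4 experiments in triplicate. DMSO ≤0.2% final.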
# [21] = biological target: Cholinesterase (Equus caballus) (UniProt P81908); assay: Inhibition of equine serum BuChE at 30 uM using butyrylthiocholine iodide as substrate pretreated for 10 mins followed by substrate addition measured at 12 secs interval for 5 mins by Ellman's method relative to control
# Cholinesterase (Equus caballus), sequence (P81908 whole entry): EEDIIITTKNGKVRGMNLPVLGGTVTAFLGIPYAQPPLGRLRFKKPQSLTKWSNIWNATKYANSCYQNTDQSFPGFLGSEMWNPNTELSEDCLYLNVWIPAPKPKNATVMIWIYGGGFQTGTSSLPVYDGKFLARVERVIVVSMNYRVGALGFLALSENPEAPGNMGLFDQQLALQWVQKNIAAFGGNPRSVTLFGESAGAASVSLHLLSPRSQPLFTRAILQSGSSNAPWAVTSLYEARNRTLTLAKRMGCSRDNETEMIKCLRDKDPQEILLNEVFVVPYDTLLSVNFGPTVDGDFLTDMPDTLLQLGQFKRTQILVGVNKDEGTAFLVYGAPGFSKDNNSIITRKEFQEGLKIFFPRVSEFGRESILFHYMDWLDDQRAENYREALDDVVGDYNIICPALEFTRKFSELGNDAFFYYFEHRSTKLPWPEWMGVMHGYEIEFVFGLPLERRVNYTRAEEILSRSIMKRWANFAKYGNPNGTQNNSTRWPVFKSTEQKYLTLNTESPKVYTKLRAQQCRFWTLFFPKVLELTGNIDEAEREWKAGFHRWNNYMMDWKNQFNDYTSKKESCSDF
# Cholinesterase = Cholinesterase (Equus caballus, UniProt P81908); assay: Inhibition of equine serum BuChE using butyrylthiocholine iodide as substrate pretreated for 10 mins followed by substrate addition measured at 12 secs interval for 5 mins by Ellman's method
# Cholinesterase, sequence (P81908 whole entry): as above
# Summary of the method: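 Ellman assay in 0.1 M sodium phosphate pH 7.4, enzyme 0.5 U/mL, DTNB 10 mM; concentration series preincubated 10 min before butyrylthiocholine iodide ([…]); A412 over 5 min at 12 s intervals. IC50 from fitted concentration-response curves, geometric mean of independent experiments, each in triplicate; DMSO ≤0.2% final.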
# Mus musculus [22] = assay: Antiinflammatory activity in formalin-induced nociception Swiss mouse model assessed as reduction in time spent licking formalin injected hind paw during neurogenic phase at 100 umol/kg, po pretreated for 1 hr followed by formalin challenge measured up to 5 mins; format: functional, organism-based; summary of the method: as §4
# [23] = Homo sapiens, SH-SY5Y, 24 h, read-out: IC50
structure (smiles),measurement,setting,value
COc1cc(/C=C/C(=O)OCC2CCN(Cc3ccc(N4CCOCC4)cc3)CC2)ccc1O,IC50,Acetylcholinesterase,> 30 µM
same,EC50,[1],73.8 µM
COc1ccc(/C=C/C(=O)OCC2CCN(Cc3ccccc3)CC2)cc1O,IC50,Acetylcholinesterase,> 30 µM
same,EC50,[1],> 100 µM
COc1ccc(/C=C/C(=O)O)cc1O [ISOFERULIC ACID],EC50,[1],> 100 µM
COc1cc(/C=C/C(=O)OCC2CCN(Cc3ccc(Br)cc3)CC2)ccc1O,inhibition,Mus musculus [2],Active
same,Activity,Mus musculus [3],Active
same,Activity,Mus musculus [4],Active
same,IC50,Acetylcholinesterase,> 30 µM
same,EC50,[1],45.4 µM
same,Activity,SH-SY5Y [5],<50%
same,"cytotoxicity at 24 h, 40 µM",[6],28%
same,Activity,SH-SY5Y [7],Active
same,Activity,[8],Active
same,Activity,[9],Active
same,Activity,[10],inactive
same,Activity,[11],inactive
same,Activity,SH-SY5Y [12],inactive
same,inhibition in vivo at 100 µmol/kg,Mus musculus [13],30%
same,inhibition in vivo at 100 µmol/kg,Mus musculus [14],60%
same,Activity,Mus musculus [15],Active
same,Activity,Mus musculus [16],Non-Toxic
same,Activity,Mus musculus [17],Active
same,Activity,SH-SY5Y [18],Toxic
COc1cc2c(cc1OC)C(=O)C(CC1CCN(Cc3ccccc3)CC1)C2 (configuration not stated) [DONEPEZIL],IC50,SH-SY5Y [19]; sh-sy5y,Not Active
same,Activity,SH-SY5Y [5],<50%
COc1ccc(/C=C/C(=O)OCC2CCN(Cc3ccc(Cl)cc3)CC2)cc1O,IC50,Acetylcholinesterase,> 30 µM
same,EC50,[1],12.5 µM
COc1cc(/C=C/C(=O)OCC2CCN(Cc3ccc4c(c3)OCO4)CC2)ccc1O,IC50,Acetylcholinesterase,> 30 µM
same,EC50,[1],> 100 µM
COc1cc(/C=C/C(=O)OCC2CCN(Cc3ccc([N+](=O)[O-])cc3)CC2)ccc1O,inhibition,[20],50%
same,inhibition,[21],4.3%
same,IC50,Acetylcholinesterase,16.7 µM
same,EC50,[1],46.7 µM
same,Activity,SH-SY5Y [19],Dose-dependent effect
same,IC50,SH-SY5Y [19]; [23],25.9 µM
same,"cytotoxicity at 24 h, 40 µM",[6],9%
same,Activity,[8],Active
same,Activity,[9],Active
same,Activity,[10],inactive
same,Activity,[11],inactive
same,fold change (FC),SH-SY5Y [12],1.2
COc1cc(/C=C/C(=O)O)ccc1O [FERULATE],EC50,[1],35.5 µM
same,IC50,SH-SY5Y [19]; [23],11.8 µM
COc1ccc(/C=C/C(=O)OCC2CCN(Cc3ccc([N+](=O)[O-])cc3)CC2)cc1O,IC50,Acetylcholinesterase,> 30 µM
same,EC50,[1],> 100 µM
COc1ccc(/C=C/C(=O)OCC2CCN(Cc3ccc(N4CCOCC4)cc3)CC2)cc1O,IC50,Acetylcholinesterase,> 30 µM
same,EC50,[1],> 100 µM
COc1ccc(CN2CCC(COC(=O)/C=C/c3ccc(OC)c(O)c3)CC2)cc1,IC50,Acetylcholinesterase,> 30 µM
same,EC50,[1],> 100 µM
COc1ccc(CN2CCC(COC(=O)/C=C/c3ccc(O)c(OC)c3)CC2)cc1,IC50,Acetylcholinesterase,> 30 µM
same,EC50,[1],78.1 µM
COc1ccc(/C=C/C(=O)OCC2CCN(Cc3ccc(Br)cc3)CC2)cc1O,IC50,Acetylcholinesterase,> 30 µM
same,EC50,[1],> 100 µM
COc1cc(/C=C/C(=O)CC(=O)/C=C/c2ccc(O)c(OC)c2)ccc1O [CURCUMIN],IC50,Cholinesterase,> 300 µM
Cc1c(C)c2c(c(C)c1O)CCC(C)(C(=O)O)O2 (configuration not stated) [TROLOX],EC50,[1],4.86 µM
COc1cc(/C=C/C(=O)OCC2CCN(Cc3ccc(Cl)cc3)CC2)ccc1O,IC50,Acetylcholinesterase,> 30 µM
same,EC50,[1],20.5 µM
COc1ccc2c(c1)c(CC(=O)O)c(C)n2C(=O)c1ccc(Cl)cc1 [INDOMETHACIN],Activity,Mus musculus [3],Active
same,Activity,Mus musculus [22],Active
same,Activity,Mus musculus [4],Active
same,inhibition in vivo at 100 µmol/kg,Mus musculus [13],50%
same,inhibition in vivo at 100 µmol/kg,Mus musculus [14],42%
same,Activity,Mus musculus [15],Active
COc1ccc(/C=C/C(=O)OCC2CCN(Cc3ccc4c(c3)OCO4)CC2)cc1O,IC50,Acetylcholinesterase,> 30 µM
same,EC50,[1],> 100 µM
same,IC50,SH-SY5Y [19]; sh-sy5y,Not Active
